Converted amounts (≈) assume the structure as drawn. The source made the active and inactive calls.

In general, MIC refers to the smallest concentration in the dilution series that meets the test's criterion for growth inhibition.

Series [1] relates to Candida albicans. Briefly: Antifungal activity against Candida albicans ATCC 64124 after 48 hrs by broth dilution method. The series is classed as functional. The method, boiled down:
(§1)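 CLSI M27-A3 broth microdilution with minor modifications. Overnight YPD culture grown at 35 °C, 200 rpm, adjusted to OD600 0.12, diluted in RPMI 1640 buffered to pH 7.0 with 0.165 M MOPS to a final 1–2 × 10^3 CFU/mL. Test compounds at 0.015–31.3 µg/mL, 48 h at 35 °C, DMSO <1.25%. […] Triplicate.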
In general terms: In broth dilution the organism is exposed to a series of concentrations in liquid medium.

For series [2], the system named is Candida albicans. Briefly: Antifungal activity against itraconazole and fluconazole susceptible Candida albicans ATCC MYA-2876 after 48 hrs by broth dilution method. The series is classed as functional.
Series [3] concerns Candida albicans. Description: Antifungal activity against itraconazole and fluconazole resistant Candida albicans ATCC 90819 after 48 hrs by broth dilution method. The series is classed as functional. The following applies: for MIC: Candida albicans, ATCC 90819, 48 h. The method, boiled down: as §1
Series [4] deals with Candida albicans. Description: Antifungal activity against itraconazole and fluconazole susceptible Candida albicans ATCC MYA-2310 after 48 hrs by broth dilution method. The series is classed as functional.
Series [5] concerns Nakaseomyces glabratus. Briefly: Antifungal activity against Candida glabrata ATCC 2001 after 48 hrs by broth dilution method. The class given is functional, CBS 138. Particulars: for MIC: Nakaseomyces glabratus, CBS 138, 48 h.
For series [6], the system named is Pichia kudriavzevii. Briefly: Antifungal activity against Candida krusei ATCC 6258 after 48 hrs by broth dilution method. The series is classed as functional. Particulars: for MIC: Pichia kudriavzevii, ATCC 6258, 48 h. The method, boiled down: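 Yeasts tested per CLSI M27-A3 with minor changes. An overnight YPD culture (35 °C, 200 rpm) was adjusted to OD600 0.12 and diluted in MOPS-buffered RPMI 1640 (pH 7.0) to a final 1–2 × 10^3 CFU/mL. Compounds 0.015–31.3 µg/mL, DMSO <1.25%.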

The test system of series [7] is Candida parapsilosis. Description: Antifungal activity against Candida parapsilosis ATCC 22019 after 48 hrs by broth dilution method. The following applies: for MIC: Lodderomyces parapsilosis, ATCC 22019, 48 h. The class given is functional.
Series [8] deals with Candida albicans. Description: Antifungal activity against Candida albicans ATCC 10231 at 7.8 ug/mL incubated for 1 hr by propidium iodide staining-based fluorescence microscopic method. The class given is functional. The method, boiled down: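 C. albicans ATCC 10231 grown overnight in YPD broth at 35 °C with shaking at 200 rpm, then transferred to RPMI 1640. Cells were exposed to drug and stained with propidium iodide, which enters only cells with compromised membranes. Uptake was judged by fluorescence microscopy against an untreated control.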

Series [9] has as its system Candida albicans. Briefly: Inhibition of 14alpha-demethylase in Candida albicans ATCC 10231 assessed as ergosterol levels at […] by GC-MS analysis. Details: scale not given: the % may be the effect or the level left.
The test system of series [10] is Candida albicans. Briefly: Inhibition of 14alpha-demethylase in Candida albicans ATCC 10231 assessed as 14alpha-methyl ergosta-8,24(28)-dien-3beta,6alpha-diol levels at […] by GC-MS analysis. Details: scale not given: the % may be the effect or the level left.
Series [11] can be described thus: Aqueous solubility of the compound. The following applies: buffer. The class given is physicochemical.
A short description of series [12]: Solubility of the compound in DMSO. The series is classed as physicochemical.
Series [13] relates to Candida albicans. Description: Antifungal activity against Candida albicans ATCC 10231 after 48 hrs by broth dilution method. The series is classed as functional. Particulars: ATCC 10231, 48 h.
Series [14] deals with Candida albicans. Briefly: Antifungal activity against itraconazole and fluconazole resistant Candida albicans ATCC MYA-1237 after 48 hrs by broth dilution method. The class given is functional. Particulars: Candida albicans, ATCC MYA-1237, 48 h. The method, boiled down: as §1
Series [15] has as its system Candida albicans. Briefly: Antifungal activity against itraconazole and fluconazole resistant Candida albicans ATCC MYA-1003 after 48 hrs by broth dilution method. The class given is functional. Particulars: Candida albicans, ATCC MYA-1003, 48 h. The method, boiled down: as §1
The test system of series [16] is Aspergillus flavus. Briefly: Antifungal activity against Aspergillus flavus ATCC MYA-3631 after 48 hrs by broth dilution method. The series is classed as functional. The following applies: ATCC MYA-3631, 48 h.
In series [17] the test system is Aspergillus nidulans. Description: Antifungal activity against Aspergillus nidulans ATCC 38163 after 48 hrs by broth dilution method. The class given is functional. The following applies: Aspergillus nidulans, ATCC 38163, 48 h. Put shortly: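 A. nidulans run per CLSI M38-A2. PDA spores were filtered through glass wool and counted by hemocytometer. Test range 0.03–31.3 µg/mL in MOPS-buffered RPMI 1640 (pH 7.0), final 5 × 10^5 CFU/mL.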

The test system of series [18] is Aspergillus terreus. Briefly: Antifungal activity against Aspergillus terreus ATCC MYA-3633 after 48 hrs by broth dilution method. Particulars: Aspergillus terreus, ATCC MYA-3633, 48 h. The series is classed as functional. The method, boiled down:
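Molds tested per CLSI M38-A2. Spores were harvested from sporulating PDA cultures by filtering through glass wool and counted on a hemocytometer. Serial dilutions (0.03–31.3 µg/mL) were made in RPMI 1640 buffered to pH 7.0 with 0.165 M MOPS, final inoculum 5 × 10^5 CFU/mL.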

The subject of series [19] is Candida albicans. Briefly: Antifungal activity against Candida albicans ATCC 10231 after 48 hrs in the presence of 10% FBS by broth dilution method. The class given is functional. The following applies: ATCC 10231, 48 h.
Series [20] has as its system Candida parapsilosis. Description: Antifungal activity against Candida parapsilosis ATCC 22019 after 48 hrs in the presence of 10% FBS by broth dilution method. The series is classed as functional. Particulars: Lodderomyces parapsilosis, ATCC 22019, 48 h.
Series [21] has as its system Aspergillus nidulans. Briefly: Antifungal activity against Aspergillus nidulans ATCC 38163 after 48 hrs in the presence of 10% FBS by broth dilution method. The class given is functional. Particulars: ATCC 38163, 48 h.
Series [22] has as its system Candida albicans. Description: Antibiofilm activity against voriconazole resistant Candida albicans ATCC 64124 sessile cells incubated for 24 hrs by XTT reduction assay. The series is classed as functional. The following applies: ATCC 64124, 24 h. The method, boiled down: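 Strain B grown overnight in YPD broth at 35 °C, diluted to OD600 0.1 (~10^6 CFU/mL), then grown statically for 24 h at 37 °C to form biofilm. Washed with PBS, then drug in RPMI 1640 at 0.12–62.5 µg/mL for 24 h at 37 °C. Read-out: XTT 0.5 mg/mL with menadione 1 µM, 2 h, A490. SMIC50/SMIC80 are 50%/80% decreases versus drug-free biofilm. Duplicate.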
A general note: Tetrazolium dyes change colour on reduction, which living cells bring about.

Series [23] relates to Candida albicans. Briefly: Ratio of MIC80 for voriconazole resistant Candida albicans ATCC 64124 sessile cells to MIC for voriconazole resistant Candida albicans ATCC 64124. The series is classed as functional.

As for `OC(Cn1cncn1)(Cn1cncn1)c1ccc(F)cc1F` [FLUCONAZOLE], the “MIC=<50” value in series [1] was >408.1 µM; in series [2] it was 50.9 µM (≈ 15.6 µg/mL); in series [3], >408.1 µM; in [4], >408.1 µM; in series [5], >102.2 µM; in [6] it was >102.2 µM. For the same compound, the “MIC=<50” value in series [7] is 6.4 µM (≈ 1.96 µg/mL). Besides, in series [8], the outcome was inactive. Also, the results for the Activity in series [9] and in series [10] were 95.9% and 4.1%, respectively. The solubility result in [11] and in [12] was “Soluble” throughout.

Consider `CCCCCCCCCCCCCN1CCN(CC(O)(Cn2cncn2)c2ccc(F)cc2F)CC1` (stereo not given), for which the MIC in series [13] came out at 3.9 µM (≈ 1.97 µg/mL); in [1] (Candida albicans, ATCC 64124, 48 h) it was 15.4 µM (≈ 7.79 µg/mL); in [2] (Candida albicans, ATCC MYA-2876, 48 h), 3.9 µM (≈ 1.97 µg/mL); in series [3], 3.9 µM (≈ 1.97 µg/mL); in series [4] (Candida albicans, ATCC MYA-2310, 48 h), 7.7 µM (≈ 3.89 µg/mL); in series [14], 7.7 µM (≈ 3.89 µg/mL). The MIC is 7.7 µM (≈ 3.89 µg/mL) in [15]; 1.9 µM (≈ 0.961 µg/mL) in series [5]; 1.9 µM (≈ 0.961 µg/mL) in [6]; < 0.47 µM in [7]; 1.9 µM (≈ 0.961 µg/mL) in series [16]; 1.9 µM (≈ 0.961 µg/mL) in series [17]. 1.9 µM (≈ 0.961 µg/mL) was the least that counted as inhibitory in series [18] (MIC). Further, the solubility result in [11] and in [12] was “Soluble” in each case.

For `C[C@@H]1[C@H](O)[C@@H](C)/C=C/C=C/C=C/C=C/C=C/C=C/C=C/[C@H](O[C@@H]2O[C@H](C)[C@@H](O)[C@H](N)[C@@H]2O)C[C@@H]2O[C@](O)(C[C@@H](O)C[C@@H](O)[C@H](O)CC[C@@H](O)C[C@@H](O)CC(=O)O[C@H]1C)C[C@H](O)[C@H]2C(=O)O` [AMPHOTERICIN B], the MIC in [3] was 1.1 µM (≈ 1.02 µg/mL); in series [19], 7.8 µg/mL.

As to `CCCCCCCCCCN1CCN(CC(O)(Cn2cncn2)c2ccc(Cl)cc2Cl)CC1` (stereo not given), the MIC is 3.9 µM (≈ 1.94 µg/mL) in series [13]; 7.9 µM (≈ 3.92 µg/mL) in [3]; 2 µM (≈ 0.993 µg/mL) in [5]; 3.9 µM (≈ 1.94 µg/mL) in series [6]; 0.48 µM (≈ 0.238 µg/mL) in [7]; 7.9 µM (≈ 3.92 µg/mL) in [16]. Also, the MIC in series [17] was determined as 7.9 µM (≈ 3.92 µg/mL); in [18] it was 7.9 µM (≈ 3.92 µg/mL); in series [19], 1.95 µg/mL; in series [20] it was 0.24 µg/mL; in [21] it was 3.9 µg/mL. The compound further yielded an MIC50 in series [22] of 15.6 µg/mL (≈ 31.4 µM). Besides, the MIC80 in [22] came out at 31.3 µg/mL (≈ 63 µM). In addition, the solubility result in [11] and in series [12] was “Soluble” each time. Further, the Ratio in series [23] was 1 - 2.

(Values after ChEMBL document CHEMBL4024783, “Alkylated Piperazines and Piperazine-Azole Hybrids as Antifungal Agents” (J Med Chem, 2018).)
